Measurements pooled from the literature.
Each line is one published result; the experiments were not run side by side.
PDGFRA D842V: Platelet-derived growth factor receptor alpha (PDGFRA, Homo sapiens, UniProt P16234, D842V)
PDGFRA V561D: Platelet-derived growth factor receptor alpha (PDGFRA, Homo sapiens, UniProt P16234, V561D)
PDGFRA: Platelet-derived growth factor receptor alpha (PDGFRA, Homo sapiens, UniProt P16234)

Structure (SMILES) | target | test | setting | quantity | result
Cc1ccc(C(=O)NCc2ccsc2)cc1C#Cc1cn(C(C)C)c2ncnc(N)c12 | PDGFRA D842V | enzyme activity, inhibitor | 1 µM | activity vs control | 2%
Cc1cnc(NC2CCOCC2)nc1-n1cnc(C(=O)NC(CN)c2cc(F)cc(Cl)c2)c1 (stereo not drawn) | PDGFRA V561D | enzyme activity, inhibitor, radiometric | 1 µM | remaining activity | 100%
Cn1nc(C(=O)NCc2ccc(C(=O)O)cc2)cc1-c1ccc2[nH]ccc2c1 | PDGFRA | cell-free assay, competition with immobilised ligand | 0.1 µM | remaining binding | 100%
COc1cc(-c2cc(-c3ccc(N4CCNCC4)cc3)cnc2N)cc(OC)c1OC | PDGFRA V561D | enzyme activity, inhibitor | 1 µM | inhibition | 86%
Cc1cc(NC(=O)c2cccc3cc(-c4cccc5[nH]nc(N)c45)ccc23)ccc1F | PDGFRA V561D | enzyme activity, inhibitor | 0.1 µM | activity vs control | 4%
Cc1ccc(NC(=O)c2ccc(C)c(C(F)(F)F)c2)cc1C#Cc1nn(C2CCC(O)CC2)c2ncnc(N)c12 (stereo not drawn) | PDGFRA D842V | enzyme activity, inhibitor | 10 µM | remaining activity | 0%
CCCOc1ccc(OC)c(F)c1C(=O)c1ccc(C(=O)N[C@@H]2CNC[C@H]2NC(=O)c2ccc3[nH]ncc3c2)cc1 | PDGFRA | enzyme activity, inhibitor | 10 µM | remaining activity | 89%
NS(=O)(=O)c1cc(NC(=O)Cc2ccccc2)ccc1Oc1cccc(Cl)c1 | PDGFRA | cell-free assay, competition with immobilised ligand | 1 µM | remaining binding | 80%
CNC(=O)c1cc(Oc2ccc(NC(=O)Nc3ccc(Cl)c(C(F)(F)F)c3)cc2)ccn1 | PDGFRA D842V | enzyme activity, inhibitor | 0.3 µM | inhibition | 86%
